# High-throughput results from PubChem BioAssay.
# LANA DNA inh: blocks KSHV LANA C-terminal domain binding to DNA. inhibition, % at 9 µM. MBP-C-LANA/FAM-LBS DNA binding, fluorescence polarization. 340,000 compounds, 0.078% hits. AID 504423;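 active = highest replicate inhibition at or above 60% at 9 µM, even if other replicates fall short; inactive = all replicates below 60% inhibition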;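 note: 0% = neutral control wells and 100% = 4 µM acridine orange control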
# DDE Tn7 FP inh: DD(E)-Tn7 binding inhibition, primary FP screen; P02675; FP displacement of FITC-Tn7 peptide from fibrin DD(E); 0% = median of compound wells per plate; inhibition, % at 8.3 µM; 370,000 compounds, 0.13% hits;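 active = inhibition above the mean of compounds falling within the control limits plus 3 SD of them, cut at about 14% in these data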;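 note: 0% = plate median of compound wells and 100% = 10 µM Aha-Tn7 peptide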
# Target sequence (P02675 whole entry, looked up): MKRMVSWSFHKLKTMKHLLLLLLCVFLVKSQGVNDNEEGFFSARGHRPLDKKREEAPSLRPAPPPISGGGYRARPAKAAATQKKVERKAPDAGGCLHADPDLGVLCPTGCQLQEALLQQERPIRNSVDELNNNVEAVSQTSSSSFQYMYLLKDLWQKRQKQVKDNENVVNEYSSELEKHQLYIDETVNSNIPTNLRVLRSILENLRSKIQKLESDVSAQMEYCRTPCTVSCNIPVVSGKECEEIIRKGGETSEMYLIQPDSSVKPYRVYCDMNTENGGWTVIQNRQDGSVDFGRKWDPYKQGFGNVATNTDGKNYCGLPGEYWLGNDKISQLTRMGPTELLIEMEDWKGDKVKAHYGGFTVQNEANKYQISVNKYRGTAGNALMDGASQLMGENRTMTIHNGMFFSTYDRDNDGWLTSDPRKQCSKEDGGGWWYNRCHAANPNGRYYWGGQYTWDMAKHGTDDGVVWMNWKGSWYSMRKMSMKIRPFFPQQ
#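 Assay system: Fibrin-DD(E) protein isolated from polymerized human fibrin clots; read-out basis: percent inhibition; medium: Tris/NaCl/CaCl2 buffer, pH 7.8; signal: FP measurement; incubation: 10 min plus 3 h, room temperature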
# Tn6 DDE FP: disrupts Tn6 cyclic peptide binding to fibrin D-Dimer-E complex. P02675. Fibrin DD(E) TRITC-Tn6 fluorescence polarization displacement. inhibition, % at 8.3 µM. 370,000 compounds, 0.21% hits. AID 720509;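 active = inhibition above a per-campaign cutoff: mean of compounds within control limits plus 3 SD, cut at about 15% in these data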;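 note: 0% = median of all compound wells on the plate and 100% = blocking peptide control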
# Keap1 Nrf2 FP: Keap1-Nrf2 (human) interaction inhibition; Keap1 Kelch-Nrf2 peptide fluorescence polarization, 1536-well; Q14145; 340,000 compounds, 0.15% hits; inhibition, % at 9.4 µM; AID 504523; in the data active = inhibition above about 12%;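 note: human Keap1 Kelch domain with fluorescein labeled Nrf2 9mer peptide probe; 0% = neutral control wells and 100% = peptide positive control; higher means more block of Keap1 binding to Nrf2 peptide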
# Rtt109 Vps75: inhibitors of Candida albicans Rtt109/Vps75 histone acetyltransferase. Q5AAJ8. purified Rtt109/Vps75, ThioGlo CoA-SH fluorescence, 4 h. inhibition, % at 34.9 µM. 330,000 compounds, 0.16% hits. AID 540336;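 active = inhibition of at least 50% in every replicate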
# DDE Tn6 FP ctr: counter-screen hit for Tn6 peptide-fibrin DD(E) binding disruption | inhibition, % at 8.3 µM | 680 compounds, 2% hits | shares compounds with Tn6 DDE FP | TRITC-Tn6 fluorescence polarization displacement; 0% = median of compound wells, not DMSO;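 active = inhibition above the mean of test compounds lying between the control limits plus 3 SD of those, cut at about 14% in these data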;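 note: 0% = median of compound wells and 100% = wells with Aha-Tn7 blocking peptide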
# Tn6 DDE conf: DD(E)-Tn6 binding inhibition, FP confirmation. inhibition, % at 8.3 µM. shares compounds with Tn6 DDE FP. FP displacement of TRITC-Tn6 peptide from DD(E); 0% = per-plate median of test wells. 680 compounds, 10% hits;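 active = inhibition above the mean of compounds lying within the control limits plus 3 SD, cut at about 16% in these data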;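 note: 100% = high control wells holding a competing inhibitor peptide at 10 µM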
# * marks the source's active call; other numbers are inactive results; · = no result given; ! = repeats disagree. Shown are actives, neighbours in structure and some others; about 0.6% of the full set was active somewhere.
SMILES,LANA DNA inh,DDE Tn7 FP inh,Tn6 DDE FP,Keap1 Nrf2 FP,Rtt109 Vps75,DDE Tn6 FP ctr,Tn6 DDE conf
CCC(=O)Nc1cc(OC)c(NC(=S)Nc2ccccc2CC)cc1OC,·,1.2,74.0*,·,·,3.9,-7.0
Cc1nn(-c2ccccc2)c2sc(C(=O)N3CCN(S(=O)(=O)c4ccc(Br)s4)CC3)cc12,·,9.5,10.1,·,·,·,·
O=C(NCCS(=O)(=O)N1CCN(c2ccccc2F)CC1)c1cccs1,-1.8,8.7,16.8*,-1.1,-2.7,6.1,-3.8
COc1ccc(-n2c(SCC(=O)Nc3ccc(S(=O)(=O)Nc4cc(C)nc(C)n4)cc3)nnc2-c2ccco2)cc1,·,1.7,-4.9,·,·,·,·
CC1CN(C(=O)c2ccc(COc3ccccc3Br)o2)CC(C)O1 (stereo unspecified),-0.9,7.6,21.3*,-0.7,-4.0,-1.1,-0.6
C=CCN1[C@H](C)COc2cc(N3CCSCC3)ccc2S1(=O)=O,·,-6.7,-0.8,·,·,·,·
CCCC[C@H](C(=O)N(C)c1cccc(OC)c1)[C@@H](O)c1ccc(C(C)=O)cc1,·,-0.3,-2.2,·,·,·,·
Cc1cc(N)ccc1-n1c(C)ccc1C,-0.7,4.4,154.0*,0.7,-7.4,1.8,11.1
O=C1c2ccccc2C(=O)c2c(NCc3cccnc3)cccc21,-2.0,0.6,6.1,-6.2,1.6,·,·
CC(C)[C@@H]1NC(=O)[C@H]2C[C@@]3(C)c4ccccc4N[C@H]3N2C1=O,·,1.0,3.8,·,·,·,·
CN1C(=O)c2cc(NC(=O)Nc3ccccc3)ccc2OC[C@H]2O[C@@H](CC(=O)NC3Cc4ccccc4C3)CC[C@@H]21,·,-8.7,-3.8,·,·,·,·
Cc1ccccc1C(C(=O)NCc1ccco1)N(CC1CCCO1)C(=O)Cn1nnc2ccccc21 (stereo unspecified),0.2,2.8,19.2*,-3.8,-5.6,1.7,-2.0
CCn1c(=O)c2ccccc2n2c(SCC(=O)N3CCCc4ccccc43)nnc12,0.6,1.9,15.4*,-5.2,-2.8,-4.0,-5.0
O=C(Cc1cc(=O)[nH][nH]1)N/N=C/c1ccccc1C(F)(F)F,·,-3.6,3.9,·,·,·,·
O=C(CCS(=O)(=O)c1ccc(Cl)cc1)N1CCN(c2ccc(F)cc2)CC1,0.9,0.3,18.4*,0.6,4.5,6.0,-4.1
Cc1cccc(NS(=O)(=O)c2ccc3[nH]c(=O)cc(C(=O)OC(C)C(=O)Nc4ccc([N+](=O)[O-])cc4)c3c2)c1 (stereo unspecified),0.9,-3.7,49.6*,-1.9,3.0,7.7,-2.9
Oc1cc2c(cc1O)C1c3ccc(O)c(O)c3OCC1(O)C2 (stereo unspecified),20.5,-3.6,33.4*,-4.4,159.3*,-4.5,20.7*
CC(C)(C)C(=O)O[C@@H]1CCC[C@@]2(C(=O)N(Cc3ccccc3)c3ccccc32)[C@H]1NC(=O)CCc1ccccc1,·,5.8,-3.4,·,·,·,·
C=CCN(CC#Cc1cccnc1)Cc1ccc(OC)cc1OC,·,-2.8,-2.6,·,·,·,·
CC(=O)c1cc(-c2ccccc2)n(CC(=O)NCc2ccc(Cl)cc2)c1C,·,0.2,3.0,·,·,·,·
CC(C)C(=O)NCCc1nc2ccccc2n1CCOc1ccccc1,2.8,0.5,15.4*,-2.8,-6.4,9.0,8.0
OCCN1CCN(CCOc2cccc(Cl)c2)CC1,-0.3,-7.2,16.6*,-5.1,-9.2,-0.3,-3.6
COC(=O)C1CN(Cc2cn(Cc3ccc(C)cc3)nn2)CCS(=O)(=O)N1Cc1ccc(OC)cc1 (stereo unspecified),·,2.7,1.2,·,·,·,·
Cc1cc(C)c2c(N)c(C(=O)Nc3ccccc3Cl)sc2n1,·,5.8,17.6*,·,·,-4.7,-6.5
CC(C)CNS(=O)(=O)CC1NCc2ccccc21 (stereo unspecified),·,1.8,-7.5,·,·,·,·
SMILES,LANA DNA inh,DDE Tn7 FP inh,Tn6 DDE FP,Keap1 Nrf2 FP,Rtt109 Vps75,DDE Tn6 FP ctr,Tn6 DDE conf
NC(=O)c1ccc(NC(=O)CSc2nnc(-c3ccccc3)n2-c2ccccc2)cc1,·,2.3,-0.7,·,·,·,·
O=C(Nc1ccc2nn(-c3ccccc3)nc2c1)c1ccc(Br)o1,1.2,3.4,16.8*,-4.6,3.2,1.0,-2.8
NS(=O)(=O)c1ccc(Nc2ccc3cc(S(=O)(=O)N4CCCCC4)ccc3n2)cc1,-1.0,-6.7,36.1*,-4.5,36.0,5.3,-21.0
COc1ccc2c(CC#N)c[nH]c2c1,-0.8,2.0,15.7*,-5.6,-8.2,1.9,2.3
CCN(CC)c1ccc(N=C2C=CC(=O)C=C2NC(C)=O)cc1,·,-5.0,20.0*,·,·,4.2,54.2*
Cc1ccc(S(=O)(=O)N(C)C)cc1NC(=O)c1cccs1,2.5,-0.8,17.3*,-4.0,1.9,-1.8,-4.7
CCCCN1CCN(C(=O)C2CCN(S(=O)(=O)c3ccc4[nH]c(=O)oc4c3)CC2)CC1,·,3.3,14.5,·,·,·,·
O=C(Nc1ccccc1C(F)(F)F)OC1CCC12CCC(c1ccccc1)CC2 (stereo unspecified),·,2.8,0.8,·,·,·,·
CCC(c1nnnn1-c1ccc2c(c1)OCCO2)N1CCN(c2ncccc2C(F)(F)F)CC1 (stereo unspecified),·,-5.9,15.4*!,·,·,1.8,-2.2
O=C(NCCc1c[nH]c2ccccc12)c1ccc2c(c1)ncn2C1CCCCC1,·,-0.1,-9.2,·,·,·,·
O=C1CCC[C@H]2C[C@H](NCc3ccc(Cl)c(C(F)(F)F)c3)CC[C@]23CCCN13,·,1.6,-1.2,·,·,·,·
O=C1CCCC(O)=C1N=Nc1c(Cl)cc(C(F)(F)F)cc1Cl,1.9,0.5,43.2*,0.6,5.9,-2.5,-8.7
COc1ccc(NC(=O)Cn2cnc3c(cnn3-c3ccc(C)c(C)c3)c2=O)c(OC)c1,0.8,1.7,15.9*,-0.3,-16.2,5.7,-8.3
O=C(NCc1ccco1)C(c1ccccc1)N(CC1CCCO1)C(=O)Cn1nnc2ccccc21 (stereo unspecified),-5.7,-5.1,-0.1,-4.3,-1.0,·,·
CCOC(=O)CC[C@H]1CC[C@]2(CCCN(Cc3ccccc3)C2)O1,·,1.4,4.6,·,·,·,·
CC1(C)N=C(N)N=C(N)N1c1cccc(C#N)c1,1.3,2.6,15.6*,-2.2,-2.6,9.4,6.0
Cc1nc2ccc(S(=O)(=O)NCC(=O)N(C)Cc3ccccc3F)cc2s1,·,6.0,-0.3,·,·,·,·
O=C1c2cccc(NCCCNCCO)c2C(=O)c2cccc(NCCCNCCO)c21,-13.9,-6.5,21.4*,0.0,1.7,7.4,32.3*
